Assay results as given in ChEMBL document CHEMBL1799977, “Discovery of MK-0952, a selective PDE4 inhibitor for the treatment of long-term memory loss and mild cognitive impairment” (Bioorg Med Chem Lett, 2010).
pIC50: −log10 of the molar value. Active and inactive are the calls of the source. The rule behind the calls is not given here.

Experiments:
[1] = test system: Brain; test: Drug level in brain of Lister rat during water maze delayed matching to position test; details: in vivo, read-out: Drug uptake
[2] = Ratio IC50 for PDE4 activity in human whole blood to IC50 for PDE4; assay type: tissue-based
Outline: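 Ratio of two IC50s. The numerator is from human whole blood stimulated with LPS, read as inhibition of TNF-α release. The denominator (PDE4QT) is the mean of the IC50s on the PDE4A, B and D catalytic domains. These were expressed as GST constructs in Sf9 cells by baculovirus. Each IC50 is the average of at least two experiments.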

[3] = species on record: Rattus norvegicus; test: Cognitive enhancing effect in Lister rat assessed as change in escape latency pretreated before sample phase by water maze delayed matching to position test; assay type: functional; details: read-out: MED
Outline: (§1)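 Rats in a water maze with the platform moved daily, four 60 s trials per day over five days. Oral dosing in 0.5% methocel, 90 or 30 min before the sample trial. Savings score = escape latency difference between trials 1 and 2 over a 4 h delay. n = 10; Newman–Keuls test.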

[4] = target: 3',5'-cyclic-AMP phosphodiesterase 4A (Homo sapiens, UniProt P27815); test: Inhibition of PDE4A; details: pooled result: one value given for 3 cell lines, strains, targets or settings
Sequence of 3',5'-cyclic-AMP phosphodiesterase 4A (P27815 whole entry, the tested form may be a part): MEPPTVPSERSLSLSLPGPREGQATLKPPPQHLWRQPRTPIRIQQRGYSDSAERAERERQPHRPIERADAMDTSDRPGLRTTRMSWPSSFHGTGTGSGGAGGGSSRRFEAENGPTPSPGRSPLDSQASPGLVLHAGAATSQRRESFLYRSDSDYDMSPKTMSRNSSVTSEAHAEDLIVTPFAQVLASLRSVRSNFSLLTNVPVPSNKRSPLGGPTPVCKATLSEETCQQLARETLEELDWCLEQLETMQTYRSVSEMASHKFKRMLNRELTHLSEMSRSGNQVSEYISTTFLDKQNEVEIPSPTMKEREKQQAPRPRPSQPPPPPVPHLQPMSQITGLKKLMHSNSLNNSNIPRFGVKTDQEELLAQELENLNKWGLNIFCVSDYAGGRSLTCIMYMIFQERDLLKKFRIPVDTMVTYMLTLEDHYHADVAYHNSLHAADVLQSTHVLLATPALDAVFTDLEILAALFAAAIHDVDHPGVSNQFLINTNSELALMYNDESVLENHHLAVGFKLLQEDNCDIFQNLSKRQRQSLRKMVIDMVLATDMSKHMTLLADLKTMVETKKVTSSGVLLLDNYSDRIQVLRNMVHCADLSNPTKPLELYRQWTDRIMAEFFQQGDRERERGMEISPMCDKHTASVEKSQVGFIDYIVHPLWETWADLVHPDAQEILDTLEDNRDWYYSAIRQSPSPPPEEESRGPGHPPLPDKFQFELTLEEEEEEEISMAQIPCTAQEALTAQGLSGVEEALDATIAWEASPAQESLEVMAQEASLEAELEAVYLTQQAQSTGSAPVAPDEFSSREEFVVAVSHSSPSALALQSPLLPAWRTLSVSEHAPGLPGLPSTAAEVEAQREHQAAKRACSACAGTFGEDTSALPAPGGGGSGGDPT
Outline: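 Catalytic domains of PDE4A, B and D expressed as GST constructs in SF9 cells (baculovirus). IC50s are averages of at least two experiments.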

[5] = test system: Plasma; test: Drug level in plasma of Lister rat during conditional taste aversion test; assay type: ADME, cell-free
Outline: (§2)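 Male hooded Lister rats in the conditioned taste aversion test given oral compound in 0.5% methocel. Plasma and whole brain levels were measured on the tested animals 90 min post-dosing.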

[6] = species on record: Rattus norvegicus; test: Induction of adverse effect in Lister rat assessed as induction of malaise by conditional taste aversion test; assay type: organism-based; details: in vivo
Outline: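 Singly housed male hooded Lister rats, water-deprived 22.5 h/day. On two conditioning days they had 20 min access to 0.1% saccharin, then received oral compound in 0.5% methocel, vehicle, or LiCl 30 mg/kg ip. Consumption on test day was compared with baseline (n = 6–8; Dunnett's test).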

[7] = target: Phosphodiesterase 4 (Homo sapiens, UniProt P27815+Q08499+Q07343+Q08493); test: Inhibition of PDE4 activity in human whole blood assessed as inhibition of LPS-induced TNF-alpha release
[8] = target: T1, Cytochrome P450 2C9 (Homo sapiens, UniProt P11712); test: Competitive inhibition of CYP2C9; assay type: ADME
T1 sequence (P11712 whole entry): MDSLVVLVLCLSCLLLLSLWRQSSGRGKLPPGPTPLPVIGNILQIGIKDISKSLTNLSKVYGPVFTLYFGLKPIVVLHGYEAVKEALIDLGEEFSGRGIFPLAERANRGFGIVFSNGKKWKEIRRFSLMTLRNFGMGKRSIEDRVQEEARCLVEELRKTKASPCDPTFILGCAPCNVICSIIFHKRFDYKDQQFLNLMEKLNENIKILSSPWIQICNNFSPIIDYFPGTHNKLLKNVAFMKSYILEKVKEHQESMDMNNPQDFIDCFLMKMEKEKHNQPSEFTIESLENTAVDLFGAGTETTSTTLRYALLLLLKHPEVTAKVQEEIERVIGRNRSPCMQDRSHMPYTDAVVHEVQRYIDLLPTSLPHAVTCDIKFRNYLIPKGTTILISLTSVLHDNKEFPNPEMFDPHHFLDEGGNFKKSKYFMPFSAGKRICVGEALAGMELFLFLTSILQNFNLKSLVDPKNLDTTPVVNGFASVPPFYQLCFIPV

[9] = test system: Plasma; test: Drug level in plasma of Lister rat during water maze delayed matching to position test
[10] = Inhibition of PDE4 activity in rat whole blood assessed as inhibition of LPS-induced TNF-alpha release; assay type: tissue-based
[11] = test system: Brain; test: Drug level in brain of Lister rat during conditional taste aversion test; assay type: ADME, tissue-based; details: in vivo, read-out: Drug uptake
Outline: as §2

[12] = Oral bioavailability in rat at 10 mg/kg; assay type: ADME, organism-based; details: in vivo
[13] = Inhibition of PDE4 activity in squirrel monkey whole blood assessed as inhibition of LPS-induced TNF-alpha release; assay type: tissue-based; details: Saimiri
[14] = Metabolic stability in rhesus monkey hepatocytes assessed as compound metabolism level; assay type: ADME, cell-based, Macaca mulatta, Hepatocyte; details: read-out: Activity
[15] = Oral bioavailability in rhesus monkey at 10 mg/kg; assay type: ADME, organism-based, Macaca mulatta; details: in vivo
[16] = Clearance in dog at 3 mg/kg, po or 1 mg/kg, iv; assay type: ADME, organism-based, Canis lupus familiaris; details: in vivo
[17] = Oral bioavailability in squirrel monkey at 10 mg/kg; assay type: ADME, organism-based; details: saimiri, in vivo
[18] = Metabolic stability in human hepatocytes assessed as compound metabolism level; assay type: ADME, cell-based, Hepatocyte; details: read-out: Activity
[19] = Clearance in rat at 10 mg/kg, po or 3 mg/kg, iv; assay type: ADME, organism-based; details: in vivo
[20] = Clearance in squirrel monkey at 10 mg/kg, po or 1 mg/kg, iv; assay type: ADME, organism-based; details: saimiri, in vivo
[21] = Oral bioavailability in dog at 3 mg/kg; assay type: ADME, organism-based, Canis lupus familiaris; details: in vivo
[22] = Half life in dog at 3 mg/kg, po or 1 mg/kg, iv; assay type: ADME, organism-based, Canis lupus familiaris; details: in vivo
[23] = Half life in squirrel monkey at 10 mg/kg, po or 1 mg/kg, iv; assay type: ADME, organism-based; details: saimiri, in vivo
[24] = Half life in rat at 10 mg/kg, po or 3 mg/kg, iv; assay type: ADME, organism-based; details: in vivo
[25] = Metabolic stability in dog hepatocytes assessed as compound metabolism level; assay type: ADME, cell-based, Canis lupus familiaris, Hepatocyte; details: read-out: Activity
[26] = test system: Hepatocyte; test: Increase in CYP3A4 protein level in human primary hepatocytes at 10 uM by Western blot analysis relative to rifampicin; assay type: ADME, cell-based
Outline: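 Human primary cultured hepatocytes exposed to 10 µM compound; CYP3A4 protein measured by Western blot relative to rifampicin at 10 µM.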

[27] = Metabolic stability in female rat hepatocytes assessed as compound metabolism level; assay type: ADME, cell-based, Hepatocyte; details: read-out: Activity
[28] = species on record: Rattus norvegicus; test: Ratio MED for cognitive enhancing effect in lister rat during water maze delayed matching to position test to MED for adverse effect in lister rat during conditional taste aversion test; assay type: functional
Outline: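 Therapeutic window as water maze MED over CTA MED. Water maze: rats dosed orally daily in 0.5% methocel before sample trial, 0.01–3.0 mg/kg, n = 10; four 60 s trials/day, 4 h inter-trial delay, savings score. CTA: water-deprived male hooded Lister rats, 20 min 0.1% saccharin on two conditioning days, oral dose immediately after; LiCl 30.0 mg/kg ip control; test-day intake.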

[29] = Metabolic stability in male rat hepatocytes assessed as compound metabolism level; assay type: ADME, cell-based, Hepatocyte; details: read-out: Activity
[30] = target: T1, Cytochrome P450 2C9; test: Inhibition of human CYP2C9; assay type: ADME
[31] = Drug excretion in bile cannulated male rat assessed as excretion of parent compound in bile at 3 mg/kg, iv using [3H]-labeled compound measured after 8 hrs; assay type: ADME, organism-based; set-up: dose 3 mg/kg, route intravenous; details: in vivo
Outline: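 Permanently bile-cannulated male rats dosed iv with tritiated compound (3 mg/kg, 100 μCi/kg); bile collected 0–8 h and parent expressed as % of total radioactivity.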

[32] = target: CYP3A (Homo sapiens, UniProt P08684+P20815+P24462+Q9HB55); test: Inhibition of human CYP3A; assay type: ADME
[33] = Inhibition of PDE4 activity in rhesus monkey whole blood assessed as inhibition of LPS-induced TNF-alpha release; assay type: tissue-based; details: Macaca mulatta
[34] = Half life in rhesus monkey at 10 mg/kg, po or 1 mg/kg, iv; assay type: ADME, organism-based, Macaca mulatta; details: in vivo
[35] = target: Cytochrome P450 2D6 (Homo sapiens, UniProt P10635); test: Inhibition of human CYP2D6; assay type: ADME
Sequence of Cytochrome P450 2D6 (P10635 whole entry): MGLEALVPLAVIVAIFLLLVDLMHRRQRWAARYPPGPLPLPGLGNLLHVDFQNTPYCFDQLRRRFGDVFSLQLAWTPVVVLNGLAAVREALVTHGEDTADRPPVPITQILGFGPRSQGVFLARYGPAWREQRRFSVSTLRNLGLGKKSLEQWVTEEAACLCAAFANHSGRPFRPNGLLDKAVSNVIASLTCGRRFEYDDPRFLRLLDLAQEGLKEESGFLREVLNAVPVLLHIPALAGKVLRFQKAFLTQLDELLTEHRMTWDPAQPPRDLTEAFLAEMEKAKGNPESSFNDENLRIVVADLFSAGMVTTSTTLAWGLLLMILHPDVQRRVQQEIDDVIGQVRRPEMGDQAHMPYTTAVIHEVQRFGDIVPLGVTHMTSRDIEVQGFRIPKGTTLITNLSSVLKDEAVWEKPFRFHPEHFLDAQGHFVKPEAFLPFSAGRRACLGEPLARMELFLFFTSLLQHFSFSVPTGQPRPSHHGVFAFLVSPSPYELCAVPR

[36] = Clearance in rhesus monkey at 10 mg/kg, po or 1 mg/kg, iv; assay type: ADME, organism-based, Macaca mulatta; details: in vivo
[37] = species on record: Rattus norvegicus; test: Cognitive enhancing effect in Lister rat assessed as change in escape latency pretreated 90 mins before sample phase by water maze delayed matching to position test; assay type: functional; details: read-out: MED
Outline: as §1

[38] = target: T2, Cytochrome P450 1A2 (Homo sapiens, UniProt P05177); test: Inhibition of human CYP1A2; assay type: ADME
T2 sequence (P05177 whole entry): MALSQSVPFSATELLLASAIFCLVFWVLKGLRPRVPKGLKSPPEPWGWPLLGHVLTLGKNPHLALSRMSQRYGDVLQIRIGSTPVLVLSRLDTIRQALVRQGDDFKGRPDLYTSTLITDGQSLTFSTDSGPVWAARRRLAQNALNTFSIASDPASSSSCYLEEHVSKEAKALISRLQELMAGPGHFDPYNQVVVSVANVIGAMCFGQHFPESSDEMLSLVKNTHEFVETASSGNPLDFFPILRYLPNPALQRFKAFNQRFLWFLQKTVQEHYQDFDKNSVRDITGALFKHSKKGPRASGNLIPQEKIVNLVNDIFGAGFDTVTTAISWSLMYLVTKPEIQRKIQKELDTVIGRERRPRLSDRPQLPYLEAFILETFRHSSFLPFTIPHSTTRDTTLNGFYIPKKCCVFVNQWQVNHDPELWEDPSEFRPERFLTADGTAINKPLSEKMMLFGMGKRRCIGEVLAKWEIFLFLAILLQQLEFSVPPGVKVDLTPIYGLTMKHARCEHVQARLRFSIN

[39] = test system: Rattus norvegicus; test: Cognitive enhancing effect in Lister rat assessed as recognition of novel object at 0.1 mg/kg, po pretreated 90 mins before sample phase by novel object recognition test; assay type: functional, organism-based; set-up: dose 0.1 mg/kg
Outline: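 Novel object recognition in rats. Oral dosing in 0.5% methocel 90 min before the sample trial, which ended at 25 s of exploration or 3 min. Choice trial followed with a familiar and a novel object. d2 score = (novel − familiar)/total exploration. n = 21–24; Newman–Keuls test.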

[40] = species on record: Rattus norvegicus; test: Cognitive enhancing effect in Lister rat assessed as change in escape latency pretreated 30 mins before sample phase by water maze delayed matching to position test; assay type: functional; details: read-out: MED
Outline: as §1

## O=C(NC1CC1)c1cn(-c2cccc(C#Cc3ccc[n+]([O-])c3)c2)c2ncccc2c1=O [MK-0873]
[1]
  concentration: 0.015 µM
[2]
  Ratio IC50: 37
[3]
  minimal effective dose: 0.3 mg/kg
[4]
  pIC50: 8.29
[5]
  concentration: 0.828 µM
[6]
  MED: 1 mg/kg
[7]
  IC50: 0.19 µM
[8]
  pIC50: 4.40
[9]
  concentration: 0.258 µM
[10]
  pIC50: 7.19
[11]
  concentration: 0.048 µM

## O=C(NC1CC1)c1cn(-c2cccc(-c3ccc([C@@H]4C[C@H]4C(=O)O)c(F)c3)c2)c2ncccc2c1=O
[1]
  concentration: 0.0092 µM
[12]
  bioavailability: 38%
[13]
  pIC50: 7.28
[14]
  metabolised: 10%
[15]
  bioavailability: 77%
[16]
  clearance: 0.222 L/h/kg
[17]
  bioavailability: 41%
[18]
  metabolised: 2%
[19]
  clearance: 0.06 L/h/kg
[20]
  clearance: 0.102 L/h/kg
[21]
  bioavailability: 100%
[4]
  pIC50: 9.28
[22]
  half-life: 6.6 h
[23]
  half-life: 4.3 h
[24]
  half-life: 3.5 h
[25]
  metabolised: 30%
[26]
  Activity: 23%
[5]
  concentration: 12.1 µM
[27]
  metabolised: 20%
[28]
  Ratio: 100
[29]
  metabolised: 5%
[30]
  pIC50: < 4.00
[31]
  Activity: > 35%
[6]
  MED: 10 mg/kg
[32]
  pIC50: < 4.00
[7]
  IC50: 0.55 µM
[33]
  pIC50: 6.03
[9]
  concentration: 0.39 µM
[34]
  half-life: 6.5 h
[35]
  pIC50: < 4.00
[36]
  clearance: 0.078 L/h/kg
[37]
  minimal effective dose: 0.1 mg/kg
[38]
  pIC50: < 4.00
[10]
  pIC50: 6.35
[11]
  concentration: 0.29 µM

## Cc1noc(/C(=C/c2cccc(-c3cc(C(C)(C)S(C)(=O)=O)cc4cccnc34)c2)c2ccc(S(C)(=O)=O)cc2)n1
[1]
  concentration: 0.0051 µM
[39]
  Activity: Active
[5]
  concentration: 0.113 µM
[6]
  MED: 1 mg/kg
[9]
  concentration: 0.027 µM
[40]
  minimal effective dose: 0.3 mg/kg
[10]
  pIC50: 7.64
[11]
  concentration: 0.021 µM
